An excerpt weighted towards active compounds, which were near 3.7% of everything screened.
SR-BI uptake up = activators of SR-BI mediated DiI-HDL uptake, primary screen, ldlA[mSR-BI] CHO cells, DiI fluorescence; AID 504775, 2011; activation, % at 12.5 µM; hit rate 0.096% among 320,000; 3 h; 100 = double the neutral-control signal;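 active = mean replicate activation of at least 60% and every replicate at or above 60%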;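 note: 0% = median plate neutral-control signal and 100% = twice that signal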
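system = CHO ldlA[mSR-BI] cells, LDL receptor-null, SR-BI overexpressing | medium = Ham's F12 with 0.5% BSA, HEPES 25 mM, pH 7.4 | probe or stimulus = DiI-HDL 10 µg/mL | compound dosing = single-point compound dose | incubation = compound exposure 3 h, 37 °C | technique = DiI fluorescence, bottom read | read-out = cell-associated DiI fluorescence as measure of HDL uptake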
SR-BI HDL uptake = inhibitors of SR-BI mediated HDL lipid uptake, primary screen, ldlA[mSR-BI] cells, fluorescence, single point. inhibition, % at 12.5 µM. hit rate 0.96% among 320,000. ldlA[mSR-BI] CHO cells, DiI-HDL uptake fluorescence, 3 h. Scavenger receptor class B member 1 (Mus musculus), Q61009;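 active = mean replicate inhibition of at least 70% and a set share of replicates each scoring 70 or more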;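 note: 0% = median of neutral control wells and 100% = median of positive control wells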
AHR activator = AHR activators, primary screen, cell-based, luminescence, luciferase reporter, human. activation, % at 5 µM. AHR-responsive luciferase reporter cells. Aryl hydrocarbon receptor (Homo sapiens), P35869. hit rate 2.5% among 320,000; in the data active = activation above about 47%;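 note: 0% = vehicle wells and 100% = reference agonist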
GAA850 FXN act = FXN promoter activators, primary screen, cell-based, luciferase luminescence, HEK293 lucGAA850; hit rate 0.56% among 360,000; activation, % at 6 µM; HEK293 lucGAA850 FXN promoter luciferase reporter, 24 h; percent of 10 µM SAHA response; AID 540364, 2011;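 active = activation above the average of all compounds screened plus 3 SD, cutoff fixed separately per campaign, cut at about 7.5% in these data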;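 note: 0% = DMSO wells and 100% = 10 µM SAHA wells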
JMJD2C inh = inhibitors of GASC-1 histone demethylase, primary screen, biochemical, fluorescence, DELFIA europium; GST-JMJD2C(1-420) H3K9me3 demethylation; inhibition, % at 2.35 µM; hit rate 0.069% among 330,000;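 active = more than half of a compound's replicate wells show inhibition beyond 50%, single wells judged on their own value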;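 note: signal counts dimethyl H3K9 product captured on neutravidin plate; 0% = median of DMSO wells and 100% = 0.3 times that DMSO median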
AHR act cf = AHR activators, confirmation, cell-based, luminescence, luciferase reporter, human | shares compounds with AHR activator | human cells, AHR-responsive luciferase reporter | activation, % at 9 µM | hit rate 87% among 2,300 | AID 2845, 2010; in the data active = activation above about 49%;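 note: HepG2 hepatoma cells carrying a DRE-driven firefly luciferase reporter; 0% = vehicle wells and 100% = reference agonist wells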
PXR counter = human PXR activators, counter-screen for AHR activator project, cell-based, luciferase luminescence; hit rate 88% among 2,300; shares compounds with AHR activator; AID 434939, 2010; cell-based PXR reporter; activation, % at 11.6 µM; in the data active = activation above about 11%;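 note: human hepatoma DPX-2 cells expressing full-length human PXR; 0% = DMSO and 100% = reference agonist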
Target sequence (O75469 whole entry, looked up): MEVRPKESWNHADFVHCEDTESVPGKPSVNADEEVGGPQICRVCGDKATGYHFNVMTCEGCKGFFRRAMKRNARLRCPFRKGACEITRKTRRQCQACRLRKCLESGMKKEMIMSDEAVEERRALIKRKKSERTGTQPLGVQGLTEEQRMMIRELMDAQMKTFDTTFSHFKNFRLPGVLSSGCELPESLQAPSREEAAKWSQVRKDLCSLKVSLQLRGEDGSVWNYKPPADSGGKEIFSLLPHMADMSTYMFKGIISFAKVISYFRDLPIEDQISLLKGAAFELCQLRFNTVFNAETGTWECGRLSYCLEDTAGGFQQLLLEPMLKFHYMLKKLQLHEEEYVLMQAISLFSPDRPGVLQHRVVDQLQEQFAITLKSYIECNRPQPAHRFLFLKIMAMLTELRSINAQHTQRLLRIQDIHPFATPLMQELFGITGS
* marks the source's active call; other numbers are inactive results; / = not tested or not shown.

SMILES | SR-BI uptake up | SR-BI HDL uptake | AHR activator | GAA850 FXN act | JMJD2C inh | AHR act cf | PXR counter
CN1C(=O)C(C(=O)Nc2ccccc2F)c2ccccc21 (stereo not given) | -5 | 5 | 14 | 3 | -11 | / | /
CCN(CC)c1ccc(/C=N/NC(=O)C2CC2)cc1 | 45 | -45 | 85* | 0 | -10 | 77* | 44*
CCOc1ccc(NC(=S)N(CCc2c(C)[nH]c3ccc(C)cc23)Cc2ccco2)cc1 | -44 | 44 | 86* | -4 | -3 | 67* | 91*
COc1ccc(/C=C/C(=O)OCC(=O)NCc2ccccc2Cl)cc1OC | -6 | 6 | 2 | -1 | 7 | / | /
COc1cc(-c2nc(-c3ccc(NC(=O)c4ccc(Br)o4)cc3)no2)cc(OC)c1OC | -42 | 42 | -1 | -5 | -21 | / | /
CCc1ccc(NC(=O)c2ccc3nc(N)sc3c2)cc1 | 3 | -3 | 99* | 2 | 1 | 51* | 18*
CN1/C(=C\C(=O)c2cccnc2)Sc2ccccc21 | -25 | 25 | 13 | 5 | 3 | / | /
CN(C)S(=O)(=O)c1cccc(NC(=O)c2cncc(Br)c2)c1 | -1 | 1 | 17 | 0 | -4 | / | /
CC1(C)CC(=O)C2=C(C1)N1C(=C(C#N)C2c2ccc(Cl)cc2)N=C(N)c2ccccc21 (stereo not given) | 32 | -32 | 97* | -7 | -2 | 8 | 159*
COc1ccccc1NC(=O)c1c(C)oc2c1CCCC2 | -47 | 47 | 60* | 1 | -2 | / | /
Cc1nnc(SCC(=O)NC(=O)NCCC(C)C)s1 | 9 | -9 | -1 | 2 | 7 | / | /
COc1ccc(C(OC(=O)c2ccco2)C(=O)NC(C)(C)C)cc1OC (stereo not given) | 12 | -12 | / | 4 | / | / | /
Cc1ccc2cc3c(NC(=O)c4ccco4)nn(C)c3nc2c1 | -6 | 6 | 82* | -2 | 0 | 97* | 2
C=CCn1cc(/C=C2/NC(=O)NC2=O)c2ccccc21 | -24 | 24 | 97* | 2 | 46 | 91* | 35*
O=C(Nc1cc2cc([N+](=O)[O-])ccc2oc1=O)c1cccs1 | / | / | 12 | / | -10 | / | /
CCS(=O)(=O)N1Cc2ccccc2CC1C(=O)N(C)CC(=O)Nc1ccc(F)c(F)c1F (stereo not given) | 13 | -13 | 0 | -1 | 6 | / | /
CC(=O)Nc1ccc2cc3ccc(NC(C)=O)cc3nc2c1 | -16 | 16 | 107* | 0 | -25 | 81* | /
CN(C)c1ccc(NC2=C(Cl)C(=O)c3ccccc3C2=O)cc1 | -1 | 1 | 135* | -5 | 3 | 76* | 13*
CC1CCC(NC(=O)Cn2c(=O)oc3ccccc32)CC1 (stereo not given) | 3 | -3 | 4 | 2 | -6 | / | /
CCC(=O)N1CCc2cc(S(=O)(=O)N3CCN(c4cc(C)ccc4C)CC3)ccc21 | -6 | 6 | 2 | 1 | 0 | / | /
Cc1ccc2c(c1)Oc1ccc([N+](=O)[O-])cc1C(=O)N2 | 3 | -3 | 88* | 3 | -9 | 82* | 68*
COc1ccc(Nc2nc(C)cc(C)c2C#N)cc1OC | -32 | 32 | 114* | -3 | 8 | 59* | 20*
CCOc1ncccc1C(=O)Nc1ccc2c(c1)OCO2 | -27 | 27 | 110* | 1 | -15 | 130* | 32*
CCOC(=O)C(C)On1c(-c2ccccc2)nc2ccc([N+](=O)[O-])cc21 (stereo not given) | -5 | 5 | 11 | 3 | 7 | / | /
O=C(N=Nc1c(O)[nH]c2ccccc12)c1ccc2c(c1)OCO2 | 1 | -1 | 95* | 4 | -2 | 65* | 21*
SMILES | SR-BI uptake up | SR-BI HDL uptake | AHR activator | GAA850 FXN act | JMJD2C inh | AHR act cf | PXR counter
Cc1c(C(=O)NC(=S)NCC(C)C)oc2ccccc12 | -11 | 11 | 6 | 2 | 2 | / | /
Cc1ccc(C(=O)Nc2nc(-c3cccnc3)cs2)o1 | / | / | 70* | 2 | 3 | / | /
COc1ccc(CC(N)c2csc(NC(=O)Nc3ccccc3C(C)C)n2)cc1 (stereo not given) | / | / | / | 0 | / | / | /
CN(C(=O)c1cccc(NC(=O)Cc2cccc(NC(=O)C3CCN(C(=O)C4CC4)CC3)c2)c1)C1CCC1 | -39 | 39 | / | -2 | / | / | /
O=c1[nH]c(N/N=C/c2ccccc2)nc2ccccc12 | 36 | -36 | 20 | 6 | -10 | / | /
CCOc1ccc(NC(=S)N2CCN(CCN3C(=O)c4cccc5cccc(c45)C3=O)CC2)cc1 | -69 | 69 | 89* | 0 | 8 | 108* | 55*
CCCCC#Cc1cncc(C(=O)N/N=C/c2cccc(OC)c2)c1 | 7 | -7 | 18 | -1 | 6 | / | /
COc1cc(Cl)c(C)cc1NC(=O)c1ccccc1NC(=O)CN1CCOCC1 | -25 | 25 | 101* | 0 | 0 | 103* | 92*
O=C(NCCCNC(=O)c1c(Cl)cccc1Cl)c1c(Cl)cccc1Cl | 2 | -2 | 0 | 1 | -3 | / | /
CN1C(=O)/C(=C\c2ccccc2OCc2ccccc2)SC1=S | -8 | 8 | 81* | 2 | -6 | 87* | 19*
C=CCn1cnc2c(nnn2-c2ccc(C)c(Cl)c2)c1=O | -2 | 2 | -1 | 3 | -1 | / | /
CCC(C)(C)C1CCC2(CC1)NC(=O)N(CC(=O)N1CCN(S(=O)(=O)c3cc(C)ccc3C)CC1)C2=O (stereo not given) | -10 | 10 | -1 | 2 | 1 | / | /
CCc1nn(C(CC)C(=O)NCc2cccs2)c(=O)c2cc3occc3n12 (stereo not given) | 18 | -18 | 0 | 2 | 5 | / | /
COc1cc(OC)cc(C(=O)NC2=NCCS2)c1 | 4 | -4 | 95* | 0 | 13 | 101* | 20*
COc1ccccc1CNS(=O)(=O)CCNC(=O)c1ccccc1 | 13 | -13 | -2 | 2 | 37 | / | /
CCOC(=O)c1c(C)[nH]c(C)c1-c1ccccc1OC | 26 | -26 | -3 | 1 | -3 | / | /
CCOC(=O)[C@@H]1[C@H]2COc3cc(OC)ccc3[C@@H]2N2C(=O)N(c3ccc(F)cc3)C(=O)[C@@]12C | 0 | 0 | 1 | -1 | -1 | / | /
CCN(Cc1ccc2c(c1)OCO2)C(=O)CSc1nc(C)nc2sc(C)c(C)c12 | 16 | -16 | 4 | 2 | -3 | / | /
O=C(COc1ccc2ccccc2c1)N/N=C/C1CC=CCC1 (stereo not given) | 49 | -49 | 85* | 4 | -4 | 47 | 12*
CC(=O)c1c(C)[nH]c(C(=O)Nc2nccs2)c1C | -33 | 33 | 133* | -1 | 1 | 74* | 36*

Source: PubChem
